This note sets out measurements from ChEMBL document CHEMBL1152560, “Substituted 2-arylbenzothiazoles as kinase inhibitors: hit-to-lead optimization” (Bioorg Med Chem, 2009).

SMILES strings stand for the structures.

Test [1] has as its target T1, Serine/threonine-protein kinase D3 (Homo sapiens) (UniProt O94806).
T1 sequence (whole entry): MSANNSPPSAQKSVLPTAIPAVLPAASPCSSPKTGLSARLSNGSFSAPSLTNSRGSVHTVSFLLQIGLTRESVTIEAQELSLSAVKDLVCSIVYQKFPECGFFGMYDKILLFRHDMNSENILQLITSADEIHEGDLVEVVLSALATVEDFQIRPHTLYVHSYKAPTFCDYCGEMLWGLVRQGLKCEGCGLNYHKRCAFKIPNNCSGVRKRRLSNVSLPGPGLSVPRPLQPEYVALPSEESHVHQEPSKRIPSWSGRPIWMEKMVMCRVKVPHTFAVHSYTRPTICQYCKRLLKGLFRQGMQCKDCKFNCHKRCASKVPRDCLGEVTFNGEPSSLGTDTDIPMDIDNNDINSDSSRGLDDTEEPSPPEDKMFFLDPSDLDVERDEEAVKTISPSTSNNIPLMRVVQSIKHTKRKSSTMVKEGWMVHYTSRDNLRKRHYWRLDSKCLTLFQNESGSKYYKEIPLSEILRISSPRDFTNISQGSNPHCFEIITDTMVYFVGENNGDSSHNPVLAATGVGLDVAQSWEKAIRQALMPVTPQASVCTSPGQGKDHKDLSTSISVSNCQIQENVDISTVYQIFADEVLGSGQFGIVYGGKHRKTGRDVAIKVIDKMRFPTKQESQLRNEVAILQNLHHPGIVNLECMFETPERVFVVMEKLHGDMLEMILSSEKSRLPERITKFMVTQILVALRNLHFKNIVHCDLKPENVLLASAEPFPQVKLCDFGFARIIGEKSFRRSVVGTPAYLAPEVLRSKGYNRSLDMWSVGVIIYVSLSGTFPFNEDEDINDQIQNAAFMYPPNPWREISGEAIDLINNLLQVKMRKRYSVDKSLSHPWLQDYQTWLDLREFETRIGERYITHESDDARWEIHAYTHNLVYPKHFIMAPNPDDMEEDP
Kind of test: Residual activity of PKCnu at 1 uM by microplate scintillation counting.

Test [2] concerns the target CDC42BPA protein (Homo sapiens) (UniProt B9EGA7). Briefly: Residual activity of CDC42BPA at 0.1 uM by microplate scintillation counting.
Test [3] deals with T2, Calcium/calmodulin-dependent protein kinase type IV (Homo sapiens) (UniProt Q16566).
T2 sequence (whole entry): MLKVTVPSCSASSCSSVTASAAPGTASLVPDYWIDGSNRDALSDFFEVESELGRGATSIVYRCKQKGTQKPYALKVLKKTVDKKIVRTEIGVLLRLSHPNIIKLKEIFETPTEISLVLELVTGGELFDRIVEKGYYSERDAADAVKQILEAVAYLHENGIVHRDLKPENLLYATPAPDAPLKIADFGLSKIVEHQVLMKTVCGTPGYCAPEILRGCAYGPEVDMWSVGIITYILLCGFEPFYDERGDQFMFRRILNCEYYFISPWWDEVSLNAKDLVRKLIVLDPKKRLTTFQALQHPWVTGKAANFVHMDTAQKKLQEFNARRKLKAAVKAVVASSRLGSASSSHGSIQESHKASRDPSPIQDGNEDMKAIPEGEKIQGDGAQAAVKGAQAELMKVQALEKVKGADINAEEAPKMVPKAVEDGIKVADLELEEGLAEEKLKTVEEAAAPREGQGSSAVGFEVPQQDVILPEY
Kind of test: Residual activity of CAMK4 at 1 uM by microplate scintillation counting.

Test [4] concerns the target Death-associated protein kinase 1 (Homo sapiens) (UniProt P53355). Kind of test: Residual activity of DAPK1 at 10 uM by microplate scintillation counting.
The target in test [5] is Tyrosine-protein kinase Lyn (Homo sapiens) (UniProt P07948). Briefly: Residual activity of LYN at 1 uM by microplate scintillation counting.
Sequence of Tyrosine-protein kinase Lyn (Homo sapiens) (P07948 2-512 limits assumed): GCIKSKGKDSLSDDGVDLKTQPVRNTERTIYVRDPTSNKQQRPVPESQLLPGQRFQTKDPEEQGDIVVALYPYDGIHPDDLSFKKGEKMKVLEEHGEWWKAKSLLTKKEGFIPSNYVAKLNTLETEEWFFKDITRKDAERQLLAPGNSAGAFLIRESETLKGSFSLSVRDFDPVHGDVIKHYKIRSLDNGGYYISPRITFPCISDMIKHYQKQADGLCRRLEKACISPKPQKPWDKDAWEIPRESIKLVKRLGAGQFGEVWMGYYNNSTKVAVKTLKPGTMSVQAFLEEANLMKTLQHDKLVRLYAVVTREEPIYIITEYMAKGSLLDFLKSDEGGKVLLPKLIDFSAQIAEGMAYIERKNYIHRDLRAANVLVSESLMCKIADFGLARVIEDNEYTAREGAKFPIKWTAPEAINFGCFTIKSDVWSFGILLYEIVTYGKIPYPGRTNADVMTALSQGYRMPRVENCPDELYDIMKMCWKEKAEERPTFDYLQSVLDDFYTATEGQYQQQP
Test [6] has as its target Serine/threonine-protein kinase pim-2 (Homo sapiens) (UniProt Q9P1W9). Briefly: Residual activity of PIM2 at 10 uM by microplate scintillation counting.
Test [7] deals with Homeodomain-interacting protein kinase 3 (Homo sapiens) (UniProt Q9H422). Kind of test: Residual activity of HIPK3 at 0.1 uM by microplate scintillation counting.
In test [8] the target is Mitogen-activated protein kinase 10 (Homo sapiens) (UniProt P53779). Briefly: Residual activity of JNK3 at 10 uM by microplate scintillation counting.
Sequence of Mitogen-activated protein kinase 10 (Homo sapiens) (P53779 whole entry, canonical isoform): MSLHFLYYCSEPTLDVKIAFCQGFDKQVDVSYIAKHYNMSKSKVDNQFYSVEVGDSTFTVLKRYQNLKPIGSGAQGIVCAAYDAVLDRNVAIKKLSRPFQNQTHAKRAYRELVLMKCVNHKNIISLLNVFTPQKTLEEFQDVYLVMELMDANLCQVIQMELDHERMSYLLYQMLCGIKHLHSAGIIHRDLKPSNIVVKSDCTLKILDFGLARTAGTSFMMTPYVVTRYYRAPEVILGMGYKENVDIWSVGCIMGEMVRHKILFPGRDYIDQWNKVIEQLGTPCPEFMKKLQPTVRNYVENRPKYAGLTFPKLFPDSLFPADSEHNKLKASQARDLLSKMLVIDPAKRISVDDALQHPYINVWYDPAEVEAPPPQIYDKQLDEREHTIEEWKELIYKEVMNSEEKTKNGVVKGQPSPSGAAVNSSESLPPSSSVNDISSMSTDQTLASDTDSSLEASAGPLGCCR
Test [9] deals with Casein kinase I isoform gamma-2 (Homo sapiens) (UniProt P78368). Briefly: Residual activity of CK1gamma2 at 1 uM by microplate scintillation counting.
Sequence of Casein kinase I isoform gamma-2 (Homo sapiens) (P78368 whole entry, looked up, canonical isoform): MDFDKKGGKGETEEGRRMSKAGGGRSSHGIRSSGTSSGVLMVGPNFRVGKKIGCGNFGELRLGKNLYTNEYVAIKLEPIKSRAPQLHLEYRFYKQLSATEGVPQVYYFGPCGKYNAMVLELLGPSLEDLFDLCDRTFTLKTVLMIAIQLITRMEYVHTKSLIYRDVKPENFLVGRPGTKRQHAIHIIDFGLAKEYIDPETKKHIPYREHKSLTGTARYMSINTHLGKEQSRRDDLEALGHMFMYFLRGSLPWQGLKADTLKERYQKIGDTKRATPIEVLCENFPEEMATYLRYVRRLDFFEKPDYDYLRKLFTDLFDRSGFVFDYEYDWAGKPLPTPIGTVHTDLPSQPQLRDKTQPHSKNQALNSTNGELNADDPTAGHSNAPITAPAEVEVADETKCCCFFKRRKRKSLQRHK
The target of test [10] is T3, Aurora kinase A (Homo sapiens, UniProt O14965).
T3 sequence (O14965 whole entry): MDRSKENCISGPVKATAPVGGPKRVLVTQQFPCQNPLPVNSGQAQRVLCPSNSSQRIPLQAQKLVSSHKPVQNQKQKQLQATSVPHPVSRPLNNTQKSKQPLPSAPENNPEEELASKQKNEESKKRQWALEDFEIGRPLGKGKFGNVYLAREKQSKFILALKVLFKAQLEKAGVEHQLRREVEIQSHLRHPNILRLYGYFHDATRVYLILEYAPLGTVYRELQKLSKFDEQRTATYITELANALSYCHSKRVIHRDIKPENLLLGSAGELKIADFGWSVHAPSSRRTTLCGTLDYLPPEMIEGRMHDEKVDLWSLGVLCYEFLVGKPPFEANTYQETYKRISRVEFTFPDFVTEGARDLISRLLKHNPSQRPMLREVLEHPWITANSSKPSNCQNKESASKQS
Kind of test: Inhibition of Aurora-A by microplate scintillation counting. The procedure, abridged: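 Substrates: tetra(LRRWSLG) for Aurora A/B; poly(Ala,Glu,Lys,Tyr)6:2:5:1 for PDGFRβ; poly(Glu,Tyr)4:1 for TIE2 and VEGFR2. Stopped with 2% H3PO4.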

Test [11] concerns the target Protein kinase C beta type (Homo sapiens) (UniProt P05771). Kind of test: Residual activity of PKCbeta1 at 0.1 uM by microplate scintillation counting.
For test [12], the target named is T4, Testis-specific serine/threonine-protein kinase 2 (Homo sapiens) (UniProt Q96PF2).
T4 sequence (whole entry): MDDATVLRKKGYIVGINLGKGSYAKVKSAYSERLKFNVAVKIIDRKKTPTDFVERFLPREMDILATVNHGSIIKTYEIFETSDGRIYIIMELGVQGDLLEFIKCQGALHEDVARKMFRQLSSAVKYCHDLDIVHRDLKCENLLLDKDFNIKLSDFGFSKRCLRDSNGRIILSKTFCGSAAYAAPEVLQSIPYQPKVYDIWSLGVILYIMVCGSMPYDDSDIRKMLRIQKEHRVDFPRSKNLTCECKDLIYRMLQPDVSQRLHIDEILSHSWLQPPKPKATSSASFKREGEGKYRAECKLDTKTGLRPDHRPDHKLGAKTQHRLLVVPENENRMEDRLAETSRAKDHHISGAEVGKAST
Kind of test: Residual activity of TSK2 at 0.1 uM by microplate scintillation counting.

Test [13] deals with Homeodomain-interacting protein kinase 1 (Homo sapiens) (UniProt Q86Z02). Briefly: Residual activity of HIPK1 at 10 uM by microplate scintillation counting.
The target in test [14] is Serine/threonine-protein kinase SIK2 (Homo sapiens) (UniProt Q9H0K1). Kind of test: Residual activity of SNF1LK2 at 10 uM by microplate scintillation counting.
Sequence of Serine/threonine-protein kinase SIK2 (Homo sapiens) (Q9H0K1 whole entry, looked up): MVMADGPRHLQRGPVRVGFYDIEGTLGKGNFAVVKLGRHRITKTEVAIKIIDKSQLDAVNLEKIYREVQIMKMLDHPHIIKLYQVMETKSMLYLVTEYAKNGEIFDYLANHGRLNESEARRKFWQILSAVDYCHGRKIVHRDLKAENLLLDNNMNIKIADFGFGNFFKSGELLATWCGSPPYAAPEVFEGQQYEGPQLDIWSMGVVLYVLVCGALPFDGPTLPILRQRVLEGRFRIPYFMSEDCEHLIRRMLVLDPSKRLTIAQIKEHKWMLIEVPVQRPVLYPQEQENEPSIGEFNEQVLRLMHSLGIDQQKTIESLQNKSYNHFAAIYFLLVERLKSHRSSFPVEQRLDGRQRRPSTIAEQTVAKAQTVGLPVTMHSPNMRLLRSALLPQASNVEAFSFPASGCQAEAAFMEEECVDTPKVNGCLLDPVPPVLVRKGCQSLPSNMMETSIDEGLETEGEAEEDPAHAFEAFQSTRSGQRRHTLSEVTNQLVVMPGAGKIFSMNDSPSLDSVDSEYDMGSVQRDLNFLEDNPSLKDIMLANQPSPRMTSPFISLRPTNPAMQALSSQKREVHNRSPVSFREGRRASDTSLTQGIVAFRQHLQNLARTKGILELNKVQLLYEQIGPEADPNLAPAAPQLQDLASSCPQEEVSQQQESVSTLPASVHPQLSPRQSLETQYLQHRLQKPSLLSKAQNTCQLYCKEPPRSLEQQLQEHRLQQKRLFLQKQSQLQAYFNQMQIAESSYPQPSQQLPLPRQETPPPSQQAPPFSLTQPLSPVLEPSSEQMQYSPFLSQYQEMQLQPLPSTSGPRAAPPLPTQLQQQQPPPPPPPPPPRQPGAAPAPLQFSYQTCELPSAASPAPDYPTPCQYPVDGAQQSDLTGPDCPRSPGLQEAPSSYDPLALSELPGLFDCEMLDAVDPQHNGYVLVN

Sequence of CDC42BPA protein (Homo sapiens) (B9EGA7 as listed by the source): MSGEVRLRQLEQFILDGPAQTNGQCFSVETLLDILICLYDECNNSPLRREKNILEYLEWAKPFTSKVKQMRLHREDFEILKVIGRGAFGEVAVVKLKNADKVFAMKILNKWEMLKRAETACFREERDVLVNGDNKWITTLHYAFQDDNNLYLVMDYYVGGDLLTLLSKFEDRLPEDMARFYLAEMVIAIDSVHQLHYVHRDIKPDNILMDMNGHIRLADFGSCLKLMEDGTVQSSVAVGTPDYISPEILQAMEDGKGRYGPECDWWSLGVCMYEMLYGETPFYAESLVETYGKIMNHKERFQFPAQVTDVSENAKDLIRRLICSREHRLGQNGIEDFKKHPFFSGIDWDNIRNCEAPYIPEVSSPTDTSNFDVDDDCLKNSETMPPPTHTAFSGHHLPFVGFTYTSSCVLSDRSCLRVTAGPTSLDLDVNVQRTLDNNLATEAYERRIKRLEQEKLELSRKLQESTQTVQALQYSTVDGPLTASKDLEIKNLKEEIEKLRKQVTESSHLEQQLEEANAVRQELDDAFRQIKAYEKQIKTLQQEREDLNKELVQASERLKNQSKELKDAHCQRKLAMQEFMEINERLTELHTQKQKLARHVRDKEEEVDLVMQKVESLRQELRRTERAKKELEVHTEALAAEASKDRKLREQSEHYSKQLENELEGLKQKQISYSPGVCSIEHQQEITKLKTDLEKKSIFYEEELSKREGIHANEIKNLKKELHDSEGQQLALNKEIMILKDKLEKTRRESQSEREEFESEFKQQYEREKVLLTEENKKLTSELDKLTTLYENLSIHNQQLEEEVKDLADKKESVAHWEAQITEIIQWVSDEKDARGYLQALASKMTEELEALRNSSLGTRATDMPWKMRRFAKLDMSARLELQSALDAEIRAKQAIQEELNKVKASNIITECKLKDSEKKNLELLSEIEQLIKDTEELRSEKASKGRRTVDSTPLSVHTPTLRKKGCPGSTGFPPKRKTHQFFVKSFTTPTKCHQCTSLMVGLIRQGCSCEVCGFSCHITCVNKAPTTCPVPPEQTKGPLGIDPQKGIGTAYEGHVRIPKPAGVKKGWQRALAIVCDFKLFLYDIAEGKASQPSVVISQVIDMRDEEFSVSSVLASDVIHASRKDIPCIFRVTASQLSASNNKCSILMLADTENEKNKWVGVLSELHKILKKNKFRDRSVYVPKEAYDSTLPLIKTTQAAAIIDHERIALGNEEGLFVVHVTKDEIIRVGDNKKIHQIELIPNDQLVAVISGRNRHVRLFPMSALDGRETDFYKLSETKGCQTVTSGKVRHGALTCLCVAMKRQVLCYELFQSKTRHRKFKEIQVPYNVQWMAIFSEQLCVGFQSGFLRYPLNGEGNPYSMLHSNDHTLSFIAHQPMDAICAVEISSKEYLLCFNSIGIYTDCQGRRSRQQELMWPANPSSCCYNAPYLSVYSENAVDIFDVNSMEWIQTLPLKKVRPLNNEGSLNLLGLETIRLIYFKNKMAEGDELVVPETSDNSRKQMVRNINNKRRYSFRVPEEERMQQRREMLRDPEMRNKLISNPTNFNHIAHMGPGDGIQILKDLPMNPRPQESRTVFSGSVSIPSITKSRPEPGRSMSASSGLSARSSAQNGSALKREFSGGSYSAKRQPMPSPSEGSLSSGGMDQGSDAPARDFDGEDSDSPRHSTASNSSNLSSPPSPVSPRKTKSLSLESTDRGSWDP
Sequence of Protein kinase C beta type (Homo sapiens) (P05771 2-671 limits assumed): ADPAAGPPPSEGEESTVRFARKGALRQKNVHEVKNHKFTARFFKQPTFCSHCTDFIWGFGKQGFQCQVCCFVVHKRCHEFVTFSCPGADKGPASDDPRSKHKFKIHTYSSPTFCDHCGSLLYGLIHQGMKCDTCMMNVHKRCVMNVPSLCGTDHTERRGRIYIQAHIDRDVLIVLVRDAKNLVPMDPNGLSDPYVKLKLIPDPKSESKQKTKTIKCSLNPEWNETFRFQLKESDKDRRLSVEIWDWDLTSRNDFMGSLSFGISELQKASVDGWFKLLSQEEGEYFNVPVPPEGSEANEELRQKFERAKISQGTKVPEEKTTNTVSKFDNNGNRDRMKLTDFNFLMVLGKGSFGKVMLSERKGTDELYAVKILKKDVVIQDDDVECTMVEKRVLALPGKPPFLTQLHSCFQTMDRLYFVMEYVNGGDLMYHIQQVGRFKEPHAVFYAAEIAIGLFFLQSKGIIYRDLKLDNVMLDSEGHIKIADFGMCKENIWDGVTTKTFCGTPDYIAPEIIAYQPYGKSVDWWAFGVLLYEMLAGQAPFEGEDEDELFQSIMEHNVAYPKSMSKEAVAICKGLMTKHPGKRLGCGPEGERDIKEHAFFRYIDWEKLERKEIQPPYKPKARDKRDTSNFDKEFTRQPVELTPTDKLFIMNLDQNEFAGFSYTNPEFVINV
Sequence of Serine/threonine-protein kinase pim-2 (Homo sapiens) (Q9P1W9 whole entry, looked up): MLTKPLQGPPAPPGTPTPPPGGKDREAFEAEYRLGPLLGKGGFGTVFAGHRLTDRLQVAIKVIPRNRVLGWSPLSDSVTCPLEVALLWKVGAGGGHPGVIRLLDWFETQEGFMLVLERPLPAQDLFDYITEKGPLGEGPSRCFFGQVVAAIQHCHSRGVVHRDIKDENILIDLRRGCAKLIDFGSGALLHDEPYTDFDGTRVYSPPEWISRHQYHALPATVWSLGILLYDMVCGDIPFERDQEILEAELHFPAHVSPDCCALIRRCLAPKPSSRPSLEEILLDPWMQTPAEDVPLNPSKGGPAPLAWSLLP

For `COc1cc2c(Oc3ccc(-c4nc5ccccc5s4)cc3)ncnc2cc1OCCCN1CCN(C)CC1`, the residual activity came to 83% in test [1]; 112% in test [2]; 100% in test [3]; 24% in test [4]; 104% in test [5]; 73% in test [6]. Moreover, the residual activity in test [7] worked out at 88%; in test [8] it was 52%; in test [9], 98%; in test [11], 100%; in test [12], 97%; in test [13], 132%. In addition, the residual activity in [14] amounted to 141%. For the same compound, the 50% inhibitory concentration (IC50) in test [10] amounted to 82 nM.

Take `COc1cc2c(Oc3ccc(-c4nc5ccccc5s4)cc3)ncnc2cc1OCCCN1CCCC1`: the residual activity in [1] came out at 87%; in test [2], 104%; in [3] it was 97%; in test [4], 25%; in test [5], 119%; in test [6] it was 113%. The residual activity amounted to 92% in test [7]; 84% in test [8]; 107% in [9]; 102% in test [11]; 101% in test [12]; 103% in test [13]. Also, in test [14], the residual activity is 107%. This compound also came in with a 50% inhibitory concentration (IC50) in test [10] of 170 nM.

For `COc1cc2c(Oc3ccc(-c4nc5ccccc5s4)cc3F)ncnc2cc1OCCCN1CCN(C)CC1`, the residual activity in test [1] was 88%; in test [2], 86%; in test [3] it was 103%; in test [4], 15%; in test [5], 93%; in test [6], 85%. Moreover, the residual activity in [7] was 93%; in [8], 45%; in test [9], 100%; in [11], 109%; in test [12], 96%; in test [13], 142%. For the same compound, in [14], the residual activity was 241%. For the same compound, in [10], 220 nM corresponded to half-maximal inhibition (IC50).

The term IC50 denotes the concentration needed to halve the response being measured. Low readings indicate inhibition by little substance, high ones a need for much substance.
